Measured values reported in ChEMBL document CHEMBL3785023, “Development and Pharmacological Characterization of Selective Blockers of 2-Arachidonoyl Glycerol Degradation with Efficacy in Rodent Models of Multiple Sclerosis and Pain” (J Med Chem, 2016).
pIC50: −log10 of the molar value.

Tests used:
Monoglyceride lipase [1] = target: T1, Monoglyceride lipase (Homo sapiens, UniProt Q99685); assay: Inhibition of recombinant C-terminal His6-tagged human MAGL expressed in Escherichia coli using 2-arachidonoyl-[3H]-glycerol as substrate incubated for 20 mins by scintillation counting method
T1 sequence (Q99685 whole entry): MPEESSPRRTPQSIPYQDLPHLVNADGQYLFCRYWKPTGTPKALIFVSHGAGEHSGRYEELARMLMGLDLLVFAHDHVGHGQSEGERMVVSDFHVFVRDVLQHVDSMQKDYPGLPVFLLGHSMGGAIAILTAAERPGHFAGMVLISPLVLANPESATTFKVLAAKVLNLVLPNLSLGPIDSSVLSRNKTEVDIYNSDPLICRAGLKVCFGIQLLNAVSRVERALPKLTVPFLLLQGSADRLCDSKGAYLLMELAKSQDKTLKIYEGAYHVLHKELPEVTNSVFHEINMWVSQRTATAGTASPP

[2] = target: T2, Fatty-acid amide hydrolase 1 (Homo sapiens, UniProt O00519); assay: Inhibition of recombinant C-terminal His-tagged human FAAH expressed in sf21 cells using N-arachidonoyl-[14C]-ethanolamine as substrate assessed as reduction in [14C]ethanolamine production incubated for 30 mins by scintillation counting method
T2 sequence (O00519 whole entry): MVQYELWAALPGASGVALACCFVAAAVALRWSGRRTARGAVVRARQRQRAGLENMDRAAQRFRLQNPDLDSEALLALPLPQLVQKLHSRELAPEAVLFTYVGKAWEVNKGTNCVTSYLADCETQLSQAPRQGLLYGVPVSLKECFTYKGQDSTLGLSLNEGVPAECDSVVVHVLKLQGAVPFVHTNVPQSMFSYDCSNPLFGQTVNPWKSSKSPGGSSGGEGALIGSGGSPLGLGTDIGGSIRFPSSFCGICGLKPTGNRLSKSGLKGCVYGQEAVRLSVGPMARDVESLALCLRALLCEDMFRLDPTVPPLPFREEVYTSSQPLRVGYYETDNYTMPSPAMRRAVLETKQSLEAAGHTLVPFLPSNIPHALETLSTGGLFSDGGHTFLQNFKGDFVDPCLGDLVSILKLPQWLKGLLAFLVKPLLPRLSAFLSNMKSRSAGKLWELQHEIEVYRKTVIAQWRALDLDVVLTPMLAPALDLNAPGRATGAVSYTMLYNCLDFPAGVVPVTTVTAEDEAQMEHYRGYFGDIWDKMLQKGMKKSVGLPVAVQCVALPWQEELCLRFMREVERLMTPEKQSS
Method in brief: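 Human recombinant FAAH (2 µg/sample) incubated in 50 mM Tris-HCl, pH 9.5, 37 °C, 30 min with N-arachidonoyl-[14C]-ethanolamine diluted with unlabelled AEA. [14C]-ethanolamine released was quantified by scintillation counting of the aqueous phase after extraction with 2 volumes CHCl3/MeOH 1:1. Values are means of three experiments.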

Monoglyceride lipase [3] = target: T1, Monoglyceride lipase; assay: Inhibition of recombinant C-terminal His6-tagged human MAGL expressed in Escherichia coli using 2-arachidonoyl-[3H]-glycerol as substrate preincubated for 10 mins followed by substrate addition measured after 20 mins by scintillation counting method
Method in brief: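 Human recombinant MGL (10,000xg cytosolic fraction, 0.05 µg/sample) is pre-incubated with compound for 10 min. It is then incubated 20 min at 37 °C in 50 mM Tris-HCl pH 7.0 with 2-arachidonoyl-[3H]-glycerol diluted with unlabelled 2-AG. The mix is extracted with 2 vol CHCl3/MeOH 1:1, and [3H]-glycerol in the aqueous phase is counted by scintillation. Values are means of three experiments.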

[4] = Selectivity ratio of IC50 for human recombinant C-terminal His-tagged FAAH expressed in sf21 cells to IC50 for recombinant C-terminal His6-tagged human MAGL expressed in Escherichia coli
Method in brief: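 Ratio of IC50 values from two radiometric assays, each read by scintillation counting of the aqueous phase after CHCl3/MeOH 1:1 extraction. MGL assay: 10,000xg cytosolic fraction of human recombinant MGL (0.05 µg/sample), 50 mM Tris-HCl pH 7.0, 37 °C, 20 min, 2-arachidonoyl-[3H]-glycerol. FAAH assay: human recombinant FAAH (2 µg/sample), pH 9.5, 37 °C, 30 min, [14C]-anandamide. Means of three experiments.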

[5] = target: T3, Fatty-acid amide hydrolase 1 (Mus musculus, UniProt O08914); assay: Inhibition of FAAH in mouse brain membrane using [13C]oleamide as substrate by LC-MS analysis; assay type: cell membranes
T3 sequence (O08914 whole entry): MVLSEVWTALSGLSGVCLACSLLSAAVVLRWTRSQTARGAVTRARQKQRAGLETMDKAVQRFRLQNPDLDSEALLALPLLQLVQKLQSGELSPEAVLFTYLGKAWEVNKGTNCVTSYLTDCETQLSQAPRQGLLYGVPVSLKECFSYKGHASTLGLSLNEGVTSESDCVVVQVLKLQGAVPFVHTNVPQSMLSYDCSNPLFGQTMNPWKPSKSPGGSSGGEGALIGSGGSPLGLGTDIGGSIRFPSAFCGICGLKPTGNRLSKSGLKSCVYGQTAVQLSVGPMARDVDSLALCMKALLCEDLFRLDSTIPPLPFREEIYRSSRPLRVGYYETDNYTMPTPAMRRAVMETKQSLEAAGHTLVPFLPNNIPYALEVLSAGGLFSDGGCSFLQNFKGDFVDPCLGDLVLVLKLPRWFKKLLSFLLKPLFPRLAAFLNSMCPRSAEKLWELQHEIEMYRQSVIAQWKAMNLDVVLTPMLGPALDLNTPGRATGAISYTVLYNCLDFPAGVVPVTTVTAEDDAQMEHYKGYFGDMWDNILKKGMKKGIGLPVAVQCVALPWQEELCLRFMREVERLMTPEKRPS

[6] = target: T4, Fatty-acid amide hydrolase 1 (Rattus norvegicus, UniProt P97612); assay: Inhibition of FAAH in rat brain membranes using N-arachidonoyl-[14C]-ethanolamine as substrate assessed as reduction in [14C]ethanolamine production incubated for 30 mins by scintillation counting method; assay type: cell membranes, Membrane
T4 sequence (P97612 whole entry): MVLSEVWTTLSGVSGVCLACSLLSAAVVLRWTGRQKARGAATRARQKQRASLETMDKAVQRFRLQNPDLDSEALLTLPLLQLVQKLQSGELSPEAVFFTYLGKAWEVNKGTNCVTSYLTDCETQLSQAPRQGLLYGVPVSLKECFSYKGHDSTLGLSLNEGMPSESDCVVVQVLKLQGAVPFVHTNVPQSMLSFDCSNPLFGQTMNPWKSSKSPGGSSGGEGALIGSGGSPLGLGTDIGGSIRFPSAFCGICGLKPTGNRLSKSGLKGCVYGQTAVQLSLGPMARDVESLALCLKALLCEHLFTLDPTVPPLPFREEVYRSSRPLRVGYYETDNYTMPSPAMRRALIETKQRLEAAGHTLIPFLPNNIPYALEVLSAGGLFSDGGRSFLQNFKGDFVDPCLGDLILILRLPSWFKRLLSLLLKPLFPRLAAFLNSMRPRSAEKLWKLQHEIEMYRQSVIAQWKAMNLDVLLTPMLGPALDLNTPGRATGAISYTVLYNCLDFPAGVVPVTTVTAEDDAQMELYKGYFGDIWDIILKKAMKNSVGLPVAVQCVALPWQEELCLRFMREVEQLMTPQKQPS
Method in brief: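 10,000×g membrane fraction of rat brain (70 µg per sample) incubated in 50 mM Tris-HCl pH 9.5 at 37 °C for 30 min with N-arachidonoyl-[14C]-ethanolamine diluted with AEA. Released [14C]-ethanolamine measured by scintillation counting of the aqueous phase after CHCl3/MeOH 1:1 extraction. Means of three experiments.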

| pIC50 (Monoglyceride lipase [1]) | pIC50 [6] | Compound | also measured |
| --- | --- | --- | --- |
| < 5.00 |  | O=C(N1CCCCC1)n1cncn1 |  |
|  |  | O=C(Oc1ccc([N+](=O)[O-])cc1)N1CCC(C(O)(c2ccc3c(c2)OCO3)c2ccc3c(c2)OCO3)CC1 | pIC50 [5]: < 5.00 |
|  |  | O=C1[C@H](c2ccc(F)cc2)[C@@H](c2ccc3c(c2)OCO3)N1C1CCN(C(=O)n2cncn2)CC1 [listing 2 of 2 here] | Ratio IC50 [4]: 880 |
| < 5.00 |  | O=C1[C@H](c2ccc(F)cc2)[C@@H](c2ccc3c(c2)OCO3)N1C1CCN(Cc2ccccc2)CC1 (racemic) |  |
|  | 5.43 | COc1ccc([C@H]2C(=O)N(C3CCN(C(=O)n4cncn4)CC3)[C@@H]2c2ccc(OC)cc2)cc1 (racemic) |  |
| 8.85 |  | O=C(Oc1ccc([N+](=O)[O-])cc1)N1CCC(N2C(=O)[C@H](c3ccc(F)cc3)[C@H]2c2ccc3c(c2)OCO3)CC1 (racemic) | Ratio IC50 [4]: > 7; pIC50 [2]: < 5.00 |
|  | < 5.00 | COc1ccc([C@H]2C(=O)N(C3CCN(C(=O)n4cncn4)CC3)[C@@H]2c2ccc(OC)c(OC)c2)cc1OC (racemic) |  |
| < 5.00 |  | O=C1[C@H](c2ccc(F)cc2)[C@@H](c2ccc3c(c2)OCO3)N1C1CCN(C(=O)n2ccnc2)CC1 (racemic) |  |
|  | 6.14 | COc1ccc([C@H]2C(=O)N(C3CCN(C(=O)n4cncn4)CC3)[C@@H]2c2ccc(OC)c(OC)c2)cc1 (racemic) |  |
|  | 5.59 | COc1ccc([C@H]2C(=O)N(C3CCN(C(=O)n4cncn4)CC3)[C@@H]2c2ccc3c(c2)OCO3)cc1 (racemic) |  |
| < 5.00 |  | O=C1[C@H](c2ccc(F)cc2)[C@@H](c2ccc3c(c2)OCO3)N1C1CCNCC1 (racemic) |  |
|  | < 4.30 | O=C(OC(C(F)(F)F)C(F)(F)F)N1CCC(N2C(=O)[C@H](c3ccc(F)cc3)[C@H]2c2ccc3c(c2)OCO3)CC1 (racemic) |  |

| Compound | pIC50 (Monoglyceride lipase [1]) | pIC50 [6] | also measured |
| --- | --- | --- | --- |
| O=C1[C@H](c2ccc(F)cc2)[C@@H](c2ccc3c(c2)OCO3)N1C1CCN(C(=O)n2cncn2)CC1 [listing 1 of 2 here] | 8.34 |  | pIC50 [2]: 5.39; pIC50 (Monoglyceride lipase [3]): 6.98 |
| O=C1[C@@H](c2ccc(F)cc2)[C@H](c2ccc3c(c2)OCO3)N1C1CCN(C(=O)n2cncn2)CC1 | 7.51 |  | Ratio IC50 [4]: 248; pIC50 [2]: 5.11; pIC50 (Monoglyceride lipase [3]): 6.14 |
